ChEMBL document CHEMBL1137660, “Molecular and biochemical characterization of the chromosome-encoded class A beta-lactamase BCL-1 from Bacillus clausii” (Antimicrob Agents Chemother, 2007)
≈ marks a conversion by molar mass, not a printed value.

Key:
Format in all cases: functional
Escherichia coli [1] = assay: Antimicrobial activity against Escherichia coli BL21(DE3) by agar-dilution technique
Outline: (§1)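 MICs by agar dilution on Mueller-Hinton agar following CLSI recommendations. E. coli DH10B clone carries EcoRI-restricted B. clausii NR DNA in pJIM2246. BL21(DE3) carries blaBCL-1 in pET9a.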

Shouchella clausii [2] = assay: Antimicrobial activity against Bacillus clausii ATCC 21537 by agar-dilution technique in presence of beta-lactamase inhibitor clavulanic acid; outline: as §1
Shouchella clausii [3] = assay: Antimicrobial activity against Bacillus clausii NR expressing beta-lactamase BCL1 by agar-dilution technique in presence of beta-lactamase inhibitor clavulanic acid; outline: as §1
Shouchella clausii [4] = assay: Antimicrobial activity against Bacillus clausii ATCC 21537 by agar-dilution technique
Escherichia coli [5] = assay: Antimicrobial activity against Escherichia coli DH10B by agar-dilution technique in presence of beta-lactamase inhibitor clavulanic acid; conditions: K-12 substr. DH10B; outline: as §1
Escherichia coli [6] = assay: Antimicrobial activity against Escherichia coli DH10B by agar-dilution technique; conditions: K-12 substr. DH10B; outline: as §1
Escherichia coli [7] = assay: Antimicrobial activity against Escherichia coli DH10B carrying pJIM2246 expressing Bacillus clausii NR beta-lactamase BCL1 by agar-dilution technique in presence of beta-lactamase inhibitor clavulanic acid; conditions: K-12 substr. DH10B; outline: as §1
Escherichia coli [8] = assay: Antimicrobial activity against Escherichia coli BL21(DE3) by agar-dilution technique in presence of beta-lactamase inhibitor clavulanic acid; outline: as §1
Escherichia coli [9] = assay: Antimicrobial activity against Escherichia coli BL21(DE3) carrying pET9a expressing Bacillus clausii beta-lactamase BCL1 by agar-dilution technique in presence of beta-lactamase inhibitor clavulanic acid; outline: as §1
Shouchella clausii [10] = assay: Antimicrobial activity against Bacillus clausii NR expressing beta-lactamase BCL1 by agar-dilution technique
Escherichia coli [11] = assay: Antimicrobial activity against Escherichia coli BL21(DE3) carrying pET9a expressing Bacillus clausii beta-lactamase BCL1 by agar-dilution technique
Escherichia coli [12] = assay: Antimicrobial activity against Escherichia coli DH10B carrying pJIM2246 expressing Bacillus clausii NR beta-lactamase BCL1 by agar-dilution technique; conditions: K-12 substr. DH10B
Escherichia coli [13] = assay: Antimicrobial activity against Escherichia coli DH10B carrying pJIM2246 expressing Bacillus clausii NR beta-lactamase BCL1 by agar-dilution technique in presence of beta-lactamase inhibitor Tazobactam; conditions: K-12 substr. DH10B; outline: as §1
Escherichia coli [14] = assay: Antimicrobial activity against Escherichia coli DH10B by agar-dilution technique in presence of beta-lactamase inhibitor Tazobactam; conditions: K-12 substr. DH10B; outline: as §1
Shouchella clausii [15] = assay: Antimicrobial activity against Bacillus clausii ATCC 21537 by agar-dilution technique in presence of beta-lactamase inhibitor Tazobactam; outline: as §1
Escherichia coli [16] = assay: Antimicrobial activity against Escherichia coli BL21(DE3) carrying pET9a expressing Bacillus clausii beta-lactamase BCL1 by agar-dilution technique in presence of beta-lactamase inhibitor Tazobactam; outline: as §1
Shouchella clausii [17] = assay: Antimicrobial activity against Bacillus clausii NR expressing beta-lactamase BCL1 by agar-dilution technique in presence of beta-lactamase inhibitor Tazobactam; outline: as §1
Escherichia coli [18] = assay: Antimicrobial activity against Escherichia coli BL21(DE3) by agar-dilution technique in presence of beta-lactamase inhibitor Tazobactam; outline: as §1

| Compound | MIC (Escherichia coli [1]) | MIC (Shouchella clausii [4]) | MIC (Escherichia coli [6]) | MIC (Shouchella clausii [10]) | MIC (Escherichia coli [11]) | MIC (Escherichia coli [12]) | further results |
| --- | --- | --- | --- | --- | --- | --- | --- |
| CO/N=C(\C(=O)N[C@@H]1C(=O)N2C(C(=O)[O-])=C(C[N+]3(C)CCCC3)CS[C@H]12)c1csc(N)n1 | 0.06 µg/mL (≈ 0.125 µM) | – | – | – | – | – | – |
| CC1(C)S[C@@H]2[C@H](NC(=O)[C@H](N)c3ccc(O)cc3)C(=O)N2[C@H]1C(=O)O [AMOXICILLIN] | 1 µg/mL (≈ 2.74 µM) | 1 µg/mL (≈ 2.74 µM) | 8 µg/mL (≈ 21.9 µM) | 0.5 µg/mL (≈ 1.37 µM) | – | – | MIC (Shouchella clausii [2]; read-out: MIC): 120 µg/mL; MIC (Shouchella clausii [3]): 0.12 µg/mL; MIC (Escherichia coli [5]): 4 µg/mL; MIC (Escherichia coli [7]): 32 µg/mL; MIC (Escherichia coli [8]): 1 µg/mL; MIC (Escherichia coli [9]): 2 µg/mL |
| CO/N=C(\C(=O)N[C@@H]1C(=O)N2C(C(=O)O)=C(COC(C)=O)CS[C@H]12)c1csc(N)n1 [CEFOTAXIME] | 0.06 µg/mL (≈ 0.132 µM) | 16 µg/mL (≈ 35.1 µM) | 0.06 µg/mL (≈ 0.132 µM) | 16 µg/mL (≈ 35.1 µM) | 0.06 µg/mL (≈ 0.132 µM) | 0.12 µg/mL (≈ 0.263 µM) | MIC (Shouchella clausii [2]): 16 µg/mL; MIC (Shouchella clausii [3]): 16 µg/mL; MIC (Escherichia coli [5]): 0.06 µg/mL; MIC (Escherichia coli [7]): 0.06 µg/mL; MIC (Escherichia coli [8]): 0.06 µg/mL; MIC (Escherichia coli [9]): 0.06 µg/mL |
| CO[C@@]1(NC(=O)Cc2cccs2)C(=O)N2C(C(=O)O)=C(COC(N)=O)CS[C@@H]21 [CEFOXITIN] | 0.5 µg/mL (≈ 1.17 µM) | 16 µg/mL (≈ 37.4 µM) | 8 µg/mL (≈ 18.7 µM) | 32 µg/mL (≈ 74.9 µM) | 2 µg/mL (≈ 4.68 µM) | 16 µg/mL (≈ 37.4 µM) | – |
| CO/N=C(\C(=O)N[C@@H]1C(=O)N2C(C(=O)[O-])=C(C[n+]3cccc4c3CCC4)CS[C@H]12)c1csc(N)n1 [CEFPIROME] | 0.06 µg/mL (≈ 0.117 µM) | – | 0.06 µg/mL (≈ 0.117 µM) | – | 0.5 µg/mL (≈ 0.972 µM) | 0.12 µg/mL (≈ 0.233 µM) | MIC (Shouchella clausii [2]): 8 µg/mL; MIC (Shouchella clausii [3]): 8 µg/mL; MIC (Escherichia coli [5]): 0.06 µg/mL; MIC (Escherichia coli [7]): 0.06 µg/mL; MIC (Escherichia coli [8]): 0.06 µg/mL; MIC (Escherichia coli [9]): 0.06 µg/mL |
| CC(C)(O/N=C(\C(=O)N[C@@H]1C(=O)N2C(C(=O)[O-])=C(C[n+]3ccccc3)CS[C@H]12)c1csc(N)n1)C(=O)O [CEFTAZIDIME] | 0.06 µg/mL (≈ 0.11 µM) | – | 0.12 µg/mL (≈ 0.22 µM) | – | 0.12 µg/mL (≈ 0.22 µM) | 0.5 µg/mL (≈ 0.915 µM) | MIC (Escherichia coli [5]): 0.12 µg/mL; MIC (Escherichia coli [7]): 0.5 µg/mL; MIC (Escherichia coli [8]): 0.06 µg/mL; MIC (Escherichia coli [9]): 0.06 µg/mL |
| CO/N=C(\C(=O)N[C@@H]1C(=O)N2C(C(=O)O)=C(CSc3nc(=O)c(O)nn3C)CS[C@H]12)c1csc(N)n1 [CEFTRIAXONE] | 0.06 µg/mL (≈ 0.108 µM) | – | 0.06 µg/mL (≈ 0.108 µM) | – | 0.06 µg/mL (≈ 0.108 µM) | 0.06 µg/mL (≈ 0.108 µM) | – |
| CO/N=C(\C(=O)N[C@@H]1C(=O)N2C(C(=O)O)=C(COC(N)=O)CS[C@H]12)c1ccco1 [CEFUROXIME] | 0.5 µg/mL (≈ 1.18 µM) | – | 8 µg/mL (≈ 18.9 µM) | – | 2 µg/mL (≈ 4.71 µM) | 16 µg/mL (≈ 37.7 µM) | – |
| O=C(Cc1cccs1)N[C@@H]1C(=O)N2C(C(=O)[O-])=C(C[n+]3ccccc3)CS[C@H]12 [CEPHALORIDINE] | 0.06 µg/mL (≈ 0.144 µM) | – | 0.12 µg/mL (≈ 0.289 µM) | – | 0.06 µg/mL (≈ 0.144 µM) | 0.12 µg/mL (≈ 0.289 µM) | – |
| CC(=O)OCC1=C(C(=O)O)N2C(=O)[C@@H](NC(=O)Cc3cccs3)[C@H]2SC1 [CEPHALOTHIN] | 1 µg/mL (≈ 2.52 µM) | 8 µg/mL (≈ 20.2 µM) | 4 µg/mL (≈ 10.1 µM) | 8 µg/mL (≈ 20.2 µM) | 16 µg/mL (≈ 40.4 µM) | 64 µg/mL (≈ 161 µM) | – |
| C[C@@H](O)[C@H]1C(=O)N2C(C(=O)O)=C(SCCNC=N)C[C@H]12 [IMIPENEM ANHYDROUS] | – | – | – | 0.25 µg/mL (≈ 0.835 µM) | – | – | – |
| CO[C@@]1(NC(=O)C(C(=O)O)c2ccc(O)cc2)C(=O)N2C(C(=O)O)=C(CSc3nnnn3C)CO[C@@H]21 (some centres not stated) [MOXALACTAM] | 0.25 µg/mL (≈ 0.48 µM) | 0.25 µg/mL (≈ 0.48 µM) | 0.25 µg/mL (≈ 0.48 µM) | 64 µg/mL (≈ 123 µM) | 0.25 µg/mL (≈ 0.48 µM) | 0.25 µg/mL (≈ 0.48 µM) | – |
| CC1(C)S[C@@H]2[C@H](NC(=O)Cc3ccccc3)C(=O)N2[C@H]1C(=O)O [PENICILLIN G] | 2 µg/mL (≈ 5.98 µM) | 0.5 µg/mL (≈ 1.5 µM) | 32 µg/mL (≈ 95.7 µM) | 0.5 µg/mL (≈ 1.5 µM) | – | – | – |
| CCN1CCN(C(=O)N[C@@H](C(=O)N[C@@H]2C(=O)N3[C@@H]2SC(C)(C)[C@@H]3C(=O)O)c2ccccc2)C(=O)C1=O [PIPERACILLIN] | 1 µg/mL (≈ 1.93 µM) | 16 µg/mL (≈ 30.9 µM) | 4 µg/mL (≈ 7.73 µM) | 16 µg/mL (≈ 30.9 µM) | 32 µg/mL (≈ 61.8 µM) | 8 µg/mL (≈ 15.5 µM) | MIC (Escherichia coli [13]): 2 µg/mL; MIC (Escherichia coli [14]): 4 µg/mL; MIC (Shouchella clausii [15]): 8 µg/mL; MIC (Escherichia coli [16]): 0.5 µg/mL; MIC (Shouchella clausii [17]): 8 µg/mL; MIC (Escherichia coli [18]): 0.5 µg/mL |
| CC1(C)S[C@@H]2[C@H](NC(=O)[C@H](C(=O)O)c3ccsc3)C(=O)N2[C@H]1C(=O)O [TICARCILLIN] | 1 µg/mL (≈ 2.6 µM) | 8 µg/mL (≈ 20.8 µM) | 8 µg/mL (≈ 20.8 µM) | 8 µg/mL (≈ 20.8 µM) | – | – | – |
